ChEMBL document CHEMBL4673214, “Synthesis and antibacterial bioactivities of cationic deacetyl linezolid amphiphiles” (Eur J Med Chem, 2018)

Tests used:
Assay type in all cases: functional
Escherichia coli [1] = test: Antibiofilm activity against 72 hrs preformed biofilm of Escherichia coli ATCC 25922 assessed as biofilm viability at 16 ug/ml incubated for 24 hrs by […] (reference value: 16.1 log10CFU); conditions: dose 16 µg/ml
Outline: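 E. coli from mid-log phase was diluted to ~10^5 CFU/mL in M9 medium with 0.02% casamino acids and 0.5% glycerol and formed biofilm without shaking for 72 h. Wells were PBS-washed, then treated with 2-128 µg/mL for 24 h at 37 °C; medium-only wells served as control. Cells were released with trypsin-EDTA and plated as tenfold dilutions. Viability was given as log10 CFU/well.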

Escherichia coli [2] = test: Antibiofilm activity against 24 hrs preformed biofilm of Escherichia coli ATCC 25922 assessed as eradication of preformed biofilm incubated for 24 hrs by crystal violet staining assay
Staphylococcus aureus [3] = test: Antibiofilm activity against Staphylococcus aureus ATCC 29213 assessed as inhibition of biofilm formation incubated for 24 hrs by crystal violet staining assay
Outline: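 Twofold serial dilutions in MHB received 1:1000-diluted exponential-phase bacteria and were incubated 24 h at 37 °C. Wells were rinsed, stained with 0.1% crystal violet for 10 min and dissolved in ethanol, and OD540 was read. MBIC80 was the concentration inhibiting 80% of biofilm formation versus untreated wells, taken from dose-response curves.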

Staphylococcus aureus [4] = test: Antibiofilm activity against 24 hrs preformed biofilm of Staphylococcus aureus ATCC 29213 assessed as biofilm viability at 64 ug/ml incubated for 24 hrs by crystal violet staining analysis (reference value: 18.9 1og10CFU); conditions: dose 64 µg/ml
Staphylococcus aureus [5] = test: Antibacterial activity against Staphylococcus aureus ATCC 29213 assessed as reduction in bacterial measured after 20 passages by CLSI-based broth microdilution method
Outline: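 Serial passaging: after each 24 h MIC assay, cells grown at 1/2 MIC were transferred and the MIC assayed again, for 20 passages. Done with S. aureus, E. coli and MRSA. MIC plotted against days of passage. Experiment repeated twice.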

Structure (SMILES): CCCCCCCCCCCN(C[C@H]1CN(c2ccc(N3CCOCC3)c(F)c2)C(=O)O1)C(=O)[C@@H](N)CCCCN.Cl.Cl
- Activity (Escherichia coli [1]): 7.1 log10CFU
- MBEC (Escherichia coli [2]): 128 µg/mL
- MBEC80 (Escherichia coli [2]): 112.8 µg/mL
- MBEC90 (Escherichia coli [2]): 120.3 µg/mL
- MBIC80 (Staphylococcus aureus [3]): 25.9 µg/mL
- MBIC90 (Staphylococcus aureus [3]): 34.1 µg/mL
- Activity (Staphylococcus aureus [4]): 5.9 log10CFU
- MIC (Staphylococcus aureus [5]): 2 µg/mL
